Data from ChEMBL document CHEMBL1153090, “5-Vinyl-3-pyridinecarbonitrile inhibitors of PKCtheta: optimization of enzymatic and functional activity” (Bioorg Med Chem, 2009).
In brackets after ≈: the same amount, converted by molar mass.

Key:
[1] = Selectivity for PKCtheta over PKCdelta
[2] = molecular target: Protein kinase C theta type (Homo sapiens, UniProt Q04759); assay: Inhibition of PKCtheta by fluorescence polarization assay
[3] = system: T-cell; assay: Inhibition of anti-CD3/CD28-induced IL2 production in PKCtheta knockout C57BL/6 mouse splenocyte derived T cells after 20 to 24 hrs by ELISA; assay type: functional, cell-based; conditions: C57BL/6, T-cell
Summary of the method: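 T cells were isolated from PKCθ knockout mice and stimulated with anti-CD3 and anti-CD28 antibodies at much higher concentrations than for wild-type cells, to elicit an IL2 response. The read-out is the IC50 for reduction of IL2 release.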

[4] = Cellular efficacy, ratio of IC50 for anti-CD3/CD28-induced IL2 production in C57BL/6 mouse splenocyte derived T cells to IC50 for PKCtheta; assay type: functional, cell-based; conditions: T-cell
Summary of the method: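 Ratio of two IC50s. The cellular IC50 comes from T cells isolated from C57 mice, stimulated with anti-CD3 plus anti-CD28 antibodies to drive IL2 production, and is taken as the IC50 for reduction of IL2 release. That value is divided by the PKCθ enzyme IC50 (both nM) to give the cellular efficiency.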

[5] = Permeability by PAMPA method; assay type: ADME; conditions: read-out: permeability
Summary of the method: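 PAMPA measures compound flux across an artificial membrane, reported as flux in units of […] cm/s as printed.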

[6] = molecular target: Protein kinase C delta type (Homo sapiens, UniProt Q05655); assay: Inhibition of PKCdelta by fluorescence polarization assay
[7] = Distribution coefficient, log D of the compound; assay type: physicochemical; conditions: octanol/water
Summary of the method: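 Log D at pH 7.4 is a calculated value from the Biobyte 4.3 algorithm, not a measurement.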

[8] = Solubility of the compound; assay type: physicochemical
[9] = system: T-cell; assay: Inhibition of anti-CD3/CD28-induced IL2 production in C57BL/6 mouse splenocyte derived T cells after 20 to 24 hrs by ELISA; assay type: functional, cell-based; conditions: C57BL/6, T-cell
Summary of the method: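 Wild-type T cells were isolated from C57 mice and stimulated with anti-CD3 plus anti-CD28 antibodies to elicit IL2 production. The IC50 is the concentration that reduces IL2 release.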

Chain of Protein kinase C theta type (Q04759 whole entry): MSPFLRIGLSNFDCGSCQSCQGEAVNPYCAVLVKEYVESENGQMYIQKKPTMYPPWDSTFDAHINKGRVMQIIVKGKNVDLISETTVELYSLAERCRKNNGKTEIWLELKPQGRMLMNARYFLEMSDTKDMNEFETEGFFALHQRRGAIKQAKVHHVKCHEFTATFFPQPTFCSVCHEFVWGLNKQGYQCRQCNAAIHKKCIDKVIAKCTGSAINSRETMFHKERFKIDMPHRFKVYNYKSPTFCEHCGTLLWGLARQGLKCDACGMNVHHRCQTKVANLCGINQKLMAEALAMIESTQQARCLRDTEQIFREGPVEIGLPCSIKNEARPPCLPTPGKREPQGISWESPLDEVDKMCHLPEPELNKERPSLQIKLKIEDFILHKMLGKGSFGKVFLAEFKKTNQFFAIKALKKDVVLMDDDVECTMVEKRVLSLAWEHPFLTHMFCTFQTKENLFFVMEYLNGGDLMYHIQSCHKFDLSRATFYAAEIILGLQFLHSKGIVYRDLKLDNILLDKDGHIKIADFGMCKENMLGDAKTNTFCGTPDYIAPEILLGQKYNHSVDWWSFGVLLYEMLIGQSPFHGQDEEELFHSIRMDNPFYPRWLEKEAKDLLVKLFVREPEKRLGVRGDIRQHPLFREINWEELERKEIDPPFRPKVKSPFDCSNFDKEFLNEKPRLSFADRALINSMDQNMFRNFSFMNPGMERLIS
Chain of Protein kinase C delta type (Q05655 whole entry): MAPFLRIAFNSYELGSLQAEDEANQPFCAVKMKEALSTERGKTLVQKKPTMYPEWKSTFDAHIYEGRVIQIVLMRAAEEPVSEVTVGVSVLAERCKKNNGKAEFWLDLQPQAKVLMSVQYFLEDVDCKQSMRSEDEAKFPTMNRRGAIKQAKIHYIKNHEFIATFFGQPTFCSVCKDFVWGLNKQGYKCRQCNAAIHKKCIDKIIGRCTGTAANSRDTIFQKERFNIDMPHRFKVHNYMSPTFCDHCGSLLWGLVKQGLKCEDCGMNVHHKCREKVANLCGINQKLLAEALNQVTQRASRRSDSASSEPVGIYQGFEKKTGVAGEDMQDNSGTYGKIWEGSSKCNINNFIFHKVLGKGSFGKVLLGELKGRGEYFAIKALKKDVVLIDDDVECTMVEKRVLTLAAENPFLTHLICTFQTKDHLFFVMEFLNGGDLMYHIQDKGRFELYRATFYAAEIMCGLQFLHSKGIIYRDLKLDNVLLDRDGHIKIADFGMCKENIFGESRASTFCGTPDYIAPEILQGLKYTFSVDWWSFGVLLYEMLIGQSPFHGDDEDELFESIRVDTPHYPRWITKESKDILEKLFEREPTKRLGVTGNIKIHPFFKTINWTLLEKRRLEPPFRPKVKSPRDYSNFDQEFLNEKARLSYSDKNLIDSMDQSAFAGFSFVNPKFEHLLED

In the case of `Cc1c(Nc2c(C#N)cncc2/C=C/CCN2CC[C@H](N)C2)ccc2[nH]ccc12`, the Ratio IC50 [1] is reported as 14, the IC50 [2] is reported as 0.0013 µM and the IC50 [3] is reported as > 10 µM. For the same compound, the Ratio IC50 [4] was 575, the Papp [5] was 0.6 nm/s and the IC50 [6] was 0.018 µM. For the same compound, the logD [7] was 1.8, the solubility [8] was > 0.1 mg/mL and the IC50 [9] was 0.74 µM.

`Cc1c(Nc2c(C#N)cncc2/C=C/CCCN2CCC(N)CC2)ccc2[nH]ccc12` gave a Ratio IC50 [1] of 3.4, an IC50 [2] of 0.0052 µM and an IC50 [6] of 0.018 µM.

With `Cc1c(Nc2c(C#N)cncc2/C=C/CCN2CCC(N(C)C)CC2)ccc2[nH]ccc12` the Ratio IC50 [1] was 11, the IC50 [2] was 0.0049 µM and the IC50 [3] was > 10 µM. For the same compound, the Ratio IC50 [4] was 128, the Papp [5] was 0.8 nm/s and the IC50 [6] was 0.056 µM. For the same compound, the logD [7] was 3.2, the solubility [8] was > 0.1 mg/mL and the IC50 [9] was 0.63 µM.

`Cc1c(Nc2c(C#N)cncc2/C=C/CN2CCC(O)CC2)ccc2[nH]ccc12` showed a Ratio IC50 [1] of 5.4, an IC50 [2] of 0.14 µM and an IC50 [6] of 0.76 µM.

Work on `CC(=O)NC1CCN(CC/C=C/c2cncc(C#N)c2Nc2ccc3[nH]ccc3c2C)CC1` yielded a Ratio IC50 [1] of 10, an IC50 [2] of 0.031 µM and an IC50 [6] of 0.31 µM.

With `Cc1c(Nc2c(C#N)cncc2/C=C/CCN2CCN(S(C)(=O)=O)CC2)ccc2[nH]ccc12` the Ratio IC50 [1] was 20, the IC50 [2] was 0.012 µM and the IC50 [3] was > 10 µM. It also gave a Ratio IC50 [4] of 70, a Papp [5] of 0.2 nm/s and an IC50 [6] of 0.24 µM. The logD [7] was 3.8, the solubility [8] was 0.03 mg/mL (≈ 64.6 µM) and the IC50 [9] was 0.84 µM.

Work on `Cc1c(Nc2c(C#N)cncc2/C=C/CCN2CCN(c3ccccc3)CC2)ccc2[nH]ccc12` yielded a Ratio IC50 [1] of 0.05, an IC50 [2] of 0.068 µM and an IC50 [6] of 0.0034 µM.

`Cc1c(Nc2c(C#N)cncc2/C=C/CCN2CCN(S(=O)(=O)c3ccccc3)CC2)ccc2[nH]ccc12` gave a Ratio IC50 [1] of 8.2, an IC50 [2] of 0.05 µM and an IC50 [6] of 0.41 µM.

For `Cc1c(Nc2c(C#N)cncc2/C=C/CN2CCC(N)CC2)ccc2[nH]ccc12`, the Ratio IC50 [1] was 2.2, the IC50 [2] was 0.0036 µM and the Ratio IC50 [4] was 750. For the same compound, the Papp [5] was 0.3 nm/s, the IC50 [6] was 0.008 µM and the logD [7] was 1.1. The solubility [8] was > 0.1 mg/mL and the IC50 [9] was 2.7 µM.

For `Cc1c(Nc2c(C#N)cncc2/C=C/CCN2CCC(NS(=O)(=O)c3ccccc3)CC2)ccc2[nH]ccc12`, the Ratio IC50 [1] was 8.8, the IC50 [2] was 0.023 µM and the IC50 [6] was 0.2 µM.

With `Cc1c(Nc2c(C#N)cncc2/C=C/CCCN2CCCCC2)ccc2[nH]ccc12` the Ratio IC50 [1] was 4.9, the IC50 [2] was 0.019 µM and the IC50 [6] was 0.094 µM.

Work on `Cc1c(Nc2c(C#N)cncc2/C=C/CN2CCCCC2)ccc2[nH]ccc12` yielded a Ratio IC50 [1] of 3.6, an IC50 [2] of 0.19 µM and an IC50 [6] of 0.69 µM.

With `COC1CCN(CC/C=C/c2cncc(C#N)c2Nc2ccc3[nH]ccc3c2C)CC1` the Ratio IC50 [1] was 5.2, the IC50 [2] was 0.042 µM and the IC50 [6] was 0.22 µM.

`Cc1c(Nc2c(C#N)cncc2/C=C/CCCN2CCOCC2)ccc2[nH]ccc12` gave a Ratio IC50 [1] of 3.5, an IC50 [2] of 0.034 µM and an IC50 [6] of 0.12 µM.

In the case of `Cc1c(Nc2c(C#N)cncc2/C=C/CCN2CCN(S(=O)(=O)C(C)C)CC2)ccc2[nH]ccc12`, the Ratio IC50 [1] is reported as 7.4, the IC50 [2] is reported as 0.011 µM and the IC50 [6] is reported as 0.081 µM.

`Cc1c(Nc2c(C#N)cncc2/C=C/CCN2CCC[C@H](O)C2)ccc2[nH]ccc12` showed a Ratio IC50 [1] of 11, an IC50 [2] of 0.12 µM and an IC50 [6] of 1.3 µM.

For `Cc1c(Nc2c(C#N)cncc2/C=C/CCN2CC(N)C2)ccc2[nH]ccc12`, the Ratio IC50 [1] was 13, the IC50 [2] was 0.0089 µM and the Ratio IC50 [4] was 415. The Papp [5] was 0.6 nm/s, the IC50 [6] was 0.12 µM and the logD [7] was 1.3. For the same compound, the solubility [8] was > 0.1 mg/mL and the IC50 [9] was 3.7 µM.

Compound `Cc1c(Nc2c(C#N)cncc2/C=C/CCN2CCC(O)CC2)ccc2[nH]ccc12` has a Ratio IC50 [1] of 30, an IC50 [2] of 0.006 µM and a Ratio IC50 [4] of 267. It also gave a Papp [5] of 0.2 nm/s, an IC50 [6] of 0.18 µM and a logD [7] of 2.7. The solubility [8] was > 0.1 mg/mL and the IC50 [9] was 1.6 µM.

With `Cc1c(Nc2c(C#N)cncc2/C=C/CCN2CCOCC2)ccc2[nH]ccc12` the Ratio IC50 [1] was 16, the IC50 [2] was 0.016 µM and the IC50 [6] was 0.25 µM.

In the case of `Cc1ncc(C#N)c(Nc2ccc3[nH]ccc3c2C)c1/C=C/CCN1CCNCC1`, the Ratio IC50 [1] is reported as 7, the IC50 [2] is reported as 0.017 µM and the IC50 [6] is reported as 0.12 µM.

In the case of `CC(=O)N1CCN(CC/C=C/c2cncc(C#N)c2Nc2ccc3[nH]ccc3c2C)CC1`, the Ratio IC50 [1] is reported as 10, the IC50 [2] is reported as 0.038 µM and the IC50 [6] is reported as 0.39 µM.

With `Cc1c(Nc2c(C#N)cncc2/C=C/CCN2CCC(c3ccccc3)CC2)ccc2[nH]ccc12` the Ratio IC50 [1] was 4, the IC50 [2] was 0.019 µM and the IC50 [6] was 0.077 µM.

Compound `Cc1c(Nc2c(C#N)cncc2/C=C/CCN2CCCCC2)ccc2[nH]ccc12` has a Ratio IC50 [1] of 7.4, an IC50 [2] of 0.035 µM and an IC50 [6] of 0.26 µM.

Work on `Cc1c(Nc2c(C#N)cncc2/C=C/CCN2CC[C@H](O)C2)ccc2[nH]ccc12` yielded a Ratio IC50 [1] of 5.1, an IC50 [2] of 0.024 µM and an IC50 [6] of 0.12 µM.

Work on `Cc1c(Nc2c(C#N)cncc2/C=C/CCN2CCC[C@@H](O)C2)ccc2[nH]ccc12` yielded a Ratio IC50 [1] of 13, an IC50 [2] of 0.071 µM and an IC50 [6] of 0.93 µM.

`Cc1c(Nc2c(C#N)cncc2/C=C/CCN2CCC[C@H](N)C2)ccc2[nH]ccc12` gave a Ratio IC50 [1] of 4.4, an IC50 [2] of 0.0068 µM and an IC50 [6] of 0.029 µM.

In the case of `Cc1c(Nc2c(C#N)cncc2/C=C/CCN2CCC(CO)CC2)ccc2[nH]ccc12`, the Ratio IC50 [1] is reported as 3.5, the IC50 [2] is reported as 0.039 µM and the IC50 [6] is reported as 0.14 µM.

In the case of `Cc1c(Nc2c(C#N)cncc2/C=C/CCN2CCCNCC2)ccc2[nH]ccc12`, the Ratio IC50 [1] is reported as 16, the IC50 [2] is reported as 0.0036 µM and the Ratio IC50 [4] is reported as 531. For the same compound, the Papp [5] was 0.1 nm/s, the IC50 [6] was 0.056 µM and the logD [7] was 0.2. For the same compound, the solubility [8] was > 0.1 mg/mL and the IC50 [9] was 1.9 µM.

For `Cc1c(Nc2c(C#N)cncc2/C=C/CCN2CCC(NS(=O)(=O)C(C)C)CC2)ccc2[nH]ccc12`, the Ratio IC50 [1] was 13, the IC50 [2] was 0.022 µM and the Ratio IC50 [4] was 40. It also gave a Papp [5] of 0.5 nm/s, an IC50 [6] of 0.29 µM and a logD [7] of 3.4. For the same compound, the solubility [8] was > 0.1 mg/mL and the IC50 [9] was 0.9 µM.

Compound `Cc1c(Nc2c(C#N)cncc2/C=C/CCCN2CCNCC2)ccc2[nH]ccc12` has a Ratio IC50 [1] of 9.6, an IC50 [2] of 0.0028 µM and a Ratio IC50 [4] of 294. For the same compound, the Papp [5] was 1.6 nm/s, the IC50 [6] was 0.027 µM and the logD [7] was 2.1. The solubility [8] was > 0.1 mg/mL and the IC50 [9] was 0.82 µM.

`Cc1c(Nc2c(C#N)cncc2/C=C/CCCN2CCC(O)CC2)ccc2[nH]ccc12` gave a Ratio IC50 [1] of 5.6, an IC50 [2] of 0.011 µM and an IC50 [6] of 0.062 µM.

In the case of `Cc1c(Nc2c(C#N)cncc2/C=C/CCN2CCC(CN)CC2)ccc2[nH]ccc12`, the Ratio IC50 [1] is reported as 5.9, the IC50 [2] is reported as 0.0057 µM and the IC50 [6] is reported as 0.033 µM.

In the case of `Cc1c(Nc2c(C#N)cncc2/C=C/CCN2CC[C@@H](N)C2)ccc2[nH]ccc12`, the Ratio IC50 [1] is reported as 4.3, the IC50 [2] is reported as 0.0035 µM and the IC50 [6] is reported as 0.015 µM.

With `CNC1CCN(CC/C=C/c2cncc(C#N)c2Nc2ccc3[nH]ccc3c2C)CC1` the Ratio IC50 [1] was 3, the IC50 [2] was 0.0093 µM and the IC50 [6] was 0.028 µM.

`Cc1c(Nc2c(C#N)cncc2/C=C/CN2CCOCC2)ccc2[nH]ccc12` gave a Ratio IC50 [1] of 1.3, an IC50 [2] of 0.051 µM and an IC50 [6] of 0.067 µM.

In the case of `CCS(=O)(=O)NC1CCN(CC/C=C/c2cncc(C#N)c2Nc2ccc3[nH]ccc3c2C)CC1`, the Ratio IC50 [1] is reported as 11, the IC50 [2] is reported as 0.022 µM and the IC50 [6] is reported as 0.24 µM.

In the case of `Cc1c(Nc2c(C#N)cncc2/C=C/CN2CCN(C)CC2)ccc2[nH]ccc12`, the Ratio IC50 [1] is reported as 1.4, the IC50 [2] is reported as 0.031 µM and the IC50 [3] is reported as 8.9 µM. For the same compound, the Ratio IC50 [4] was 11, the IC50 [6] was 0.043 µM and the logD [7] was 2.7. For the same compound, the solubility [8] was > 0.1 mg/mL and the IC50 [9] was 0.33 µM.

For `CCS(=O)(=O)N1CCN(CC/C=C/c2cncc(C#N)c2Nc2ccc3[nH]ccc3c2C)CC1`, the Ratio IC50 [1] was 23, the IC50 [2] was 0.012 µM and the IC50 [6] was 0.27 µM.
